Reference: ChEMBL document CHEMBL3271984, “Antifungal activity of 4-substituted crotonic acid esters” (1976)
In brackets after ≈: the same amount, converted by molar mass. Activity calls are given as the source filed them. The calls are words filed in the database; no cut-off is given here.

Columns and labels:
Format in all cases: functional
[1] = tested on: Candida albicans; experiment: Antifungal activity against Candida albicans ATCC 10231 assessed as growth inhibition at pH 7 incubated for 20 hrs in presence of 10% beef serum; conditions: for MIC: ATCC 10231, 20 h, read-out: MIC100
Procedure, shortened: (§1)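 Agar dilution in Sabouraud dextrose agar at pH 5.6 or 7.0, with or without 10% beef serum. C. albicans and M. mucedo were incubated 20 h at 37°; A. niger and T. mentagrophytes 5 days at 28°. The value is the minimal µg/ml giving 100% inhibition. Steps were 1 µg/ml up to 10, 2 up to 20, then 10 up to 100 µg/ml maximum.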

[2] = tested on: Candida albicans; experiment: Antifungal activity against Candida albicans ATCC 10231 assessed as growth inhibition at pH 5.6 incubated for 20 hrs in absence of 10% beef serum; conditions: for MIC: ATCC 10231, 20 h, read-out: MIC100; procedure, shortened: as §1
[3] = tested on: Candida albicans; experiment: Antifungal activity against Candida albicans ATCC 10231 assessed as growth inhibition at pH 5.6 incubated for 20 hrs in presence of 10% beef serum; conditions: for MIC: ATCC 10231, 20 h, read-out: MIC100; procedure, shortened: as §1
[4] = tested on: Candida albicans; experiment: Antifungal activity against Candida albicans ATCC 10231 assessed as growth inhibition at pH 7 incubated for 20 hrs in absence of 10% beef serum; conditions: for MIC: ATCC 10231, 20 h, read-out: MIC100; procedure, shortened: as §1
[5] = tested on: Aspergillus niger; experiment: Antifungal activity against Aspergillus niger ATCC 1004 assessed as growth inhibition at pH 5.6 incubated for 5 days in absence of 10% beef serum; conditions: for MIC: ATCC 1004, 120 h, read-out: MIC100; procedure, shortened: as §1
[6] = tested on: Aspergillus niger; experiment: Antifungal activity against Aspergillus niger ATCC 1004 assessed as growth inhibition at pH 5.6 incubated for 5 days in presence of 10% beef serum; conditions: for MIC: ATCC 1004, 120 h, read-out: MIC100; procedure, shortened: as §1
[7] = tested on: Aspergillus niger; experiment: Antifungal activity against Aspergillus niger ATCC 1004 assessed as growth inhibition at pH 7 incubated for 5 days in absence of 10% beef serum; conditions: for MIC: ATCC 1004, 120 h, read-out: MIC100; procedure, shortened: as §1
[8] = tested on: Aspergillus niger; experiment: Antifungal activity against Aspergillus niger ATCC 1004 assessed as growth inhibition at pH 7 incubated for 5 days in presence of 10% beef serum; conditions: for MIC: ATCC 1004, 120 h, read-out: MIC100; procedure, shortened: as §1
[9] = tested on: Mucor mucedo; experiment: Antifungal activity against Mucor mucedo ATCC 7941 assessed as growth inhibition at pH 5.6 incubated for 20 hrs in absence of 10% beef serum; conditions: for MIC: ATCC 7941, 20 h, read-out: MIC100; procedure, shortened: as §1
[10] = tested on: Mucor mucedo; experiment: Antifungal activity against Mucor mucedo ATCC 7941 assessed as growth inhibition at pH 5.6 incubated for 20 hrs in presence of 10% beef serum; conditions: for MIC: ATCC 7941, 20 h, read-out: MIC100; procedure, shortened: as §1
[11] = tested on: Mucor mucedo; experiment: Antifungal activity against Mucor mucedo ATCC 7941 assessed as growth inhibition at pH 7 incubated for 20 hrs in absence of 10% beef serum; conditions: for MIC: ATCC 7941, 20 h, read-out: MIC100; procedure, shortened: as §1
[12] = tested on: Mucor mucedo; experiment: Antifungal activity against Mucor mucedo ATCC 7941 assessed as growth inhibition at pH 7 incubated for 20 hrs in presence of 10% beef serum; conditions: for MIC: ATCC 7941, 20 h, read-out: MIC100; procedure, shortened: as §1
[13] = tested on: Trichophyton mentagrophytes; experiment: Antifungal activity against Trichophyton mentagrophytes ATCC 9129 assessed as growth inhibition at pH 5.6 incubated for 5 days in absence of 10% beef serum; conditions: for MIC: ATCC 9129, 120 h, read-out: MIC100; procedure, shortened: as §1
[14] = tested on: Trichophyton mentagrophytes; experiment: Antifungal activity against Trichophyton mentagrophytes ATCC 9129 assessed as growth inhibition at pH 5.6 incubated for 5 days in presence of 10% beef serum; conditions: for MIC: ATCC 9129, 120 h, read-out: MIC100; procedure, shortened: as §1
[15] = tested on: Trichophyton mentagrophytes; experiment: Antifungal activity against Trichophyton mentagrophytes ATCC 9129 assessed as growth inhibition at pH 7 incubated for 5 days in absence of 10% beef serum; conditions: for MIC: ATCC 9129, 120 h, read-out: MIC100; procedure, shortened: as §1
[16] = tested on: Trichophyton mentagrophytes; experiment: Antifungal activity against Trichophyton mentagrophytes ATCC 9129 assessed as growth inhibition at pH 7 incubated for 5 days in presence of 10% beef serum; conditions: for MIC: ATCC 9129, 120 h, read-out: MIC100; procedure, shortened: as §1

SMILES | MIC [1] | MIC [2] | MIC [3] | MIC [4] | MIC [5] | MIC [6] | MIC [7] | MIC [8] | MIC [9] | MIC [10] | MIC [11] | MIC [12] | MIC [13] | MIC [14] | MIC [15] | MIC [16] | MIC100 [6] | MIC100 [8] | also measured
CCCCOC(=O)/C=C/CBr | 40 µg/mL | 16 µg/mL (≈ 72.4 µM) | 30 µg/mL | 30 µg/mL (≈ 136 µM) | 60 µg/mL (≈ 271 µM) | 100 µg/mL | 50 µg/mL (≈ 226 µM) | 80 µg/mL | 4 µg/mL (≈ 18.1 µM) | 4 µg/mL | 4 µg/mL (≈ 18.1 µM) | 7 µg/mL | < 1 µg/mL | 4 µg/mL | 3 µg/mL (≈ 13.6 µM) | 8 µg/mL | – | – | –
C[C@@H]1[C@H](O)[C@@H](C)/C=C/C=C/C=C/C=C/C=C/C=C/C=C/[C@H](O[C@@H]2O[C@H](C)[C@@H](O)[C@H](N)[C@@H]2O)C[C@@H]2O[C@](O)(C[C@@H](O)C[C@@H](O)[C@H](O)CC[C@@H](O)C[C@@H](O)CC(=O)O[C@H]1C)C[C@H](O)[C@H]2C(=O)O [AMPHOTERICIN B] | < 1 µg/mL | < 1 µg/mL | < 1 µg/mL | < 1 µg/mL | < 1 µg/mL | < 1 µg/mL | < 1 µg/mL | < 1 µg/mL | < 1 µg/mL | < 1 µg/mL | < 1 µg/mL | < 1 µg/mL | < 1 µg/mL | < 1 µg/mL | < 1 µg/mL | < 1 µg/mL | – | – | –
COC(=O)/C=C/CF | – | – | – | – | – | – | – | – | – | – | – | – | – | – | – | – | inactive | inactive | MIC100 [1]: inactive; MIC100 [2]: inactive; MIC100 [3]: inactive; MIC100 [4]: inactive; MIC100 [5]: inactive; MIC100 [7]: inactive; MIC100 [9]: inactive; MIC100 [10]: inactive; MIC100 [11]: inactive; MIC100 [12]: inactive; MIC100 [13]: inactive; MIC100 [14]: inactive; MIC100 [15]: inactive; MIC100 [16]: inactive
CCCCCOC(=O)/C=C/CBr | 50 µg/mL | 20 µg/mL (≈ 85.1 µM) | 50 µg/mL | 30 µg/mL (≈ 128 µM) | 70 µg/mL (≈ 298 µM) | – | 70 µg/mL (≈ 298 µM) | – | 3 µg/mL (≈ 12.8 µM) | 14 µg/mL | 14 µg/mL (≈ 59.5 µM) | 30 µg/mL | < 1 µg/mL | 4 µg/mL | 2 µg/mL (≈ 8.51 µM) | 10 µg/mL | inactive | inactive | –
COC(=O)/C=C/CI | 18 µg/mL | 16 µg/mL (≈ 70.8 µM) | 30 µg/mL | 20 µg/mL (≈ 88.5 µM) | 30 µg/mL (≈ 133 µM) | 40 µg/mL | 30 µg/mL (≈ 133 µM) | 40 µg/mL | 9 µg/mL (≈ 39.8 µM) | 10 µg/mL | 9 µg/mL (≈ 39.8 µM) | 8 µg/mL | < 1 µg/mL | 3 µg/mL | 2 µg/mL (≈ 8.85 µM) | 4 µg/mL | – | – | –
CCCCCCOC(=O)/C=C/CI | 90 µg/mL | 16 µg/mL (≈ 54 µM) | 80 µg/mL | 30 µg/mL (≈ 101 µM) | – | – | – | – | 14 µg/mL (≈ 47.3 µM) | 40 µg/mL | 14 µg/mL (≈ 47.3 µM) | 50 µg/mL | < 1 µg/mL | 8 µg/mL | 3 µg/mL (≈ 10.1 µM) | 20 µg/mL | inactive | inactive | MIC100 [5]: inactive; MIC100 [7]: inactive
CCCOC(=O)/C=C/CI | 20 µg/mL | 10 µg/mL (≈ 39.4 µM) | 16 µg/mL | 12 µg/mL (≈ 47.2 µM) | 30 µg/mL (≈ 118 µM) | 60 µg/mL | 30 µg/mL (≈ 118 µM) | 60 µg/mL | 2 µg/mL (≈ 7.87 µM) | 5 µg/mL | 3 µg/mL (≈ 11.8 µM) | 6 µg/mL | < 1 µg/mL | 3 µg/mL | 2 µg/mL (≈ 7.87 µM) | 7 µg/mL | – | – | –
COC(=O)/C=C/CCl | – | – | – | – | – | – | – | – | 60 µg/mL (≈ 446 µM) | 80 µg/mL | 80 µg/mL (≈ 595 µM) | 90 µg/mL | 4 µg/mL (≈ 29.7 µM) | 40 µg/mL | 60 µg/mL (≈ 446 µM) | 60 µg/mL | inactive | inactive | MIC100 [1]: inactive; MIC100 [2]: inactive; MIC100 [3]: inactive; MIC100 [4]: inactive; MIC100 [5]: inactive; MIC100 [7]: inactive
COC/C=C/C(=O)OC | – | – | – | – | – | – | – | – | – | – | – | – | – | – | – | – | – | – | MIC100 [9]: inactive; MIC100 [13]: inactive
CCCOC(=O)/C=C/CBr | 40 µg/mL | 18 µg/mL (≈ 86.9 µM) | 30 µg/mL | 30 µg/mL (≈ 145 µM) | 80 µg/mL (≈ 386 µM) | 90 µg/mL | 60 µg/mL (≈ 290 µM) | 80 µg/mL | 4 µg/mL (≈ 19.3 µM) | 5 µg/mL | 4 µg/mL (≈ 19.3 µM) | 7 µg/mL | < 1 µg/mL | 3 µg/mL | 3 µg/mL (≈ 14.5 µM) | 7 µg/mL | – | – | –
CCCCCOC(=O)/C=C/CI | 50 µg/mL | 5 µg/mL (≈ 17.7 µM) | 40 µg/mL | 12 µg/mL (≈ 42.5 µM) | 40 µg/mL (≈ 142 µM) | – | 30 µg/mL (≈ 106 µM) | – | 4 µg/mL (≈ 14.2 µM) | 9 µg/mL | 3 µg/mL (≈ 10.6 µM) | 12 µg/mL | < 1 µg/mL | 4 µg/mL | 2 µg/mL (≈ 7.09 µM) | 10 µg/mL | inactive | inactive | –
CCOC(=O)/C=C/CI | 18 µg/mL | 8 µg/mL (≈ 33.3 µM) | 18 µg/mL | 10 µg/mL (≈ 41.7 µM) | 40 µg/mL (≈ 167 µM) | 50 µg/mL | 40 µg/mL (≈ 167 µM) | 40 µg/mL | < 1 µg/mL | 4 µg/mL | 3 µg/mL (≈ 12.5 µM) | 5 µg/mL | < 1 µg/mL | 2 µg/mL | 2 µg/mL (≈ 8.33 µM) | 4 µg/mL | – | – | –
CC1/C=C/C=C/C=C/C=C/C=C/C=C/C=C/C(OC2O[C@H](C)[C@@H](O)[C@H](N)[C@@H]2O)CC(O)C(C(=O)O)C(O)CC(=O)CC(O)CC(O)CC(O)CC(=O)CCCC(=O)CC(=O)OC1C(C)CC(C)C(O)CC(=O)c1ccc(N)cc1 (some centres undefined) | 2 µg/mL | < 1 µg/mL | < 1 µg/mL | < 1 µg/mL | 2 µg/mL (≈ 1.8 µM) | 5 µg/mL | 5 µg/mL (≈ 4.51 µM) | 7 µg/mL | < 1 µg/mL | < 1 µg/mL | < 1 µg/mL | < 1 µg/mL | < 1 µg/mL | < 1 µg/mL | 3 µg/mL (≈ 2.7 µM) | 9 µg/mL | – | – | –
